Results on 1 compound are retold here after ChEMBL document CHEMBL4321823, “Benzyl Phenylsemicarbazides: A Chemistry-Driven Approach Leading to G Protein-Biased Dopamine D4 Receptor Agonists with High Subtype Selectivity” (J Med Chem, 2019).

Active and inactive are the calls of the source. No cut-off for these calls is given here.

The target of series [1] is T1, D(2) dopamine receptor (Homo sapiens, UniProt P14416). The series is described as follows: Displacement of [3H] Spiperone from human D2L receptor expressed in CHO cells by competitive radioligand binding assay. Format: cell-based. (Displacement assays read how much labelled ligand stays bound in the presence of the test substance.)
T1 sequence (P14416 whole entry): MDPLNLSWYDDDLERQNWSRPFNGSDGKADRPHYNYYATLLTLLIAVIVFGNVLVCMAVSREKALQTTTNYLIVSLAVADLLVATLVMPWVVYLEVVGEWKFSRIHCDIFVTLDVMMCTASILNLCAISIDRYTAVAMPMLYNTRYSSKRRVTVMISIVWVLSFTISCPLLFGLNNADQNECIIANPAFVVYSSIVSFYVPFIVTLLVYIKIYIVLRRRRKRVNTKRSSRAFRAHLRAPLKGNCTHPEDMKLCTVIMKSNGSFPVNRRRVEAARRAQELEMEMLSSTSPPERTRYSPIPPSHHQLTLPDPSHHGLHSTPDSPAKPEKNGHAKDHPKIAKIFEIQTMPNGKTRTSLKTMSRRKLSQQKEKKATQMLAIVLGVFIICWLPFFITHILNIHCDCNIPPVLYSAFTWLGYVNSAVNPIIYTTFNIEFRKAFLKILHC
Series [2] deals with T1, D(2) dopamine receptor. As to the kind of experiment: Displacement of [3H] Spiperone from human D2S receptor expressed in CHO cells by competitive radioligand binding assay. The class given is cell-based.
In another series the target is D(3) dopamine receptor (Homo sapiens, UniProt P35462). The series is described as follows: Displacement of [3H] Spiperone from human D3 receptor expressed in CHO cells by competitive radioligand binding assay. The class given is cell-based.
Chain of D(3) dopamine receptor (P35462 whole entry): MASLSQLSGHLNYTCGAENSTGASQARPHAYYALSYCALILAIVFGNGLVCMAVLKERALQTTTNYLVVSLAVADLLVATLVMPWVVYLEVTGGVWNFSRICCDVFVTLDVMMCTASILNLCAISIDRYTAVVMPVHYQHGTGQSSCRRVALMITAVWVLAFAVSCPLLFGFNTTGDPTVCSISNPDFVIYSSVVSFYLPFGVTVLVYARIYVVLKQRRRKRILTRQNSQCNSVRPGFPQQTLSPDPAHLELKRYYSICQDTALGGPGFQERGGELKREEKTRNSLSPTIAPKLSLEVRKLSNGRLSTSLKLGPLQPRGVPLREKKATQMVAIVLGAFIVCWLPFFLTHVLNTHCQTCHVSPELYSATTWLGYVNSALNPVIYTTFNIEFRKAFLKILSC
The next series has as its target D(1A) dopamine receptor (Homo sapiens, UniProt P21728). The series is described as follows: Displacement of [3H] SCH23390 from D1 receptor (unknown origin).
For another series, the target named is D(1B) dopamine receptor (Homo sapiens, UniProt P21918). As to the kind of experiment: Displacement of [3H] SCH23390 from D5 receptor (unknown origin).
Chain of D(1B) dopamine receptor (P21918 whole entry): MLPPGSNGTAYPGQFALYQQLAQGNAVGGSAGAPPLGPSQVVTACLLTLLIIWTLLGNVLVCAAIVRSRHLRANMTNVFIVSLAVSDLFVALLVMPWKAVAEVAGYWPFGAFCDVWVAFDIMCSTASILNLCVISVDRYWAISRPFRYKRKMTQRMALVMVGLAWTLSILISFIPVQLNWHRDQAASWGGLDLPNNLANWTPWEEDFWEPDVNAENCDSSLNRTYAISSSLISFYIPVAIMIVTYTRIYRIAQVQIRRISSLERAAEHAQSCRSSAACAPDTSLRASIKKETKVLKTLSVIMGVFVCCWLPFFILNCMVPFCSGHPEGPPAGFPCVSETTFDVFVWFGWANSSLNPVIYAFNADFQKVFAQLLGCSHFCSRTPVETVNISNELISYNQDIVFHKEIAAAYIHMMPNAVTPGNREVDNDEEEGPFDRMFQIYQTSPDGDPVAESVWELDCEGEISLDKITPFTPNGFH
Series [3] deals with T2, Alpha-1A adrenergic receptor (Homo sapiens, UniProt P35348).
T2 sequence (P35348 whole entry): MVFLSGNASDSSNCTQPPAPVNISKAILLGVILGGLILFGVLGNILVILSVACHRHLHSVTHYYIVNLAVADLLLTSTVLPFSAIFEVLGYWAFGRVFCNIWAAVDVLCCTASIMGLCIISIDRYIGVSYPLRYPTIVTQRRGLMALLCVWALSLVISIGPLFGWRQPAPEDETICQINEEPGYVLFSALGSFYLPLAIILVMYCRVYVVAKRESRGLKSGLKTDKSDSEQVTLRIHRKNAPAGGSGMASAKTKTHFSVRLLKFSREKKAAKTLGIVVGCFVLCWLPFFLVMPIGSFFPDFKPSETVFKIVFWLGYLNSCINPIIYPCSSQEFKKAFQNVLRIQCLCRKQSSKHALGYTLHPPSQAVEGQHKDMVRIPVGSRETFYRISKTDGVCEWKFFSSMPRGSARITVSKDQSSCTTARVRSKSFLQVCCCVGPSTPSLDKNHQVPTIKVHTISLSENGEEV
The series is described as follows: Displacement of [3H] prazosin from alpha1A adrenergic receptor (unknown origin).

Series [4] concerns the target T3, Alpha-2A adrenergic receptor (Homo sapiens, UniProt P08913).
T3 sequence (P08913 whole entry): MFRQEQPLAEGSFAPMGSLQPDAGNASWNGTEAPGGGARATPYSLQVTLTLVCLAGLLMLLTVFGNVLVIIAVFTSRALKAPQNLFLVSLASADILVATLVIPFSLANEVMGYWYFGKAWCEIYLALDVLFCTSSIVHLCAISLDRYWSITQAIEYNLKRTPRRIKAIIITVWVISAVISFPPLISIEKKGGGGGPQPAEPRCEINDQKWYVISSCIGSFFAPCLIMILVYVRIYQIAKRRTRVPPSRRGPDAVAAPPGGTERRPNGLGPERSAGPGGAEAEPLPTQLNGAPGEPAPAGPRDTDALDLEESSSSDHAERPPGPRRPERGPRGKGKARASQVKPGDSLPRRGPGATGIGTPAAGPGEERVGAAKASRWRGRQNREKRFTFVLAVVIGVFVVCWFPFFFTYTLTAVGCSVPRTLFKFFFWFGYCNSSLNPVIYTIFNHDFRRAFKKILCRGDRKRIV
As to the kind of experiment: Displacement of [3H] RX821002 from alpha2A adrenergic receptor (unknown origin).

Series [5] addresses Beta-1 adrenergic receptor (Homo sapiens, UniProt P08588). The series is described as follows: Displacement of [3H] CGP12177 from beta1 adrenergic receptor (unknown origin).
For series [6], the target named is Beta-2 adrenergic receptor (Homo sapiens, UniProt P07550). As to the kind of experiment: Displacement of [3H] CGP12177 from beta2 adrenergic receptor (unknown origin).
Chain of Beta-2 adrenergic receptor (P07550 whole entry): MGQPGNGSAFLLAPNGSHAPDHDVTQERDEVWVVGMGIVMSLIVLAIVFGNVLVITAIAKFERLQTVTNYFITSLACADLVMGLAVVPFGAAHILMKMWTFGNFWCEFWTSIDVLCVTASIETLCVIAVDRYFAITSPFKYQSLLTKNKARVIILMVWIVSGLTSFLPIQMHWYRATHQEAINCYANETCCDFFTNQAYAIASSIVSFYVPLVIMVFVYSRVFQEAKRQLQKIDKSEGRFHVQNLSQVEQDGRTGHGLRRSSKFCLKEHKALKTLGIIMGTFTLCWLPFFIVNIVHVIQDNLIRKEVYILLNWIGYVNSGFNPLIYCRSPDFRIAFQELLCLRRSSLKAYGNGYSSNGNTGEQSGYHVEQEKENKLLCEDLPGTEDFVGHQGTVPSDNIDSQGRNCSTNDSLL
Series [7] deals with Delta-type opioid receptor (Homo sapiens, UniProt P41143). As to the kind of experiment: Displacement of [3H] diprenorphine from delta opioid receptor (unknown origin).
Chain of Delta-type opioid receptor (P41143 whole entry): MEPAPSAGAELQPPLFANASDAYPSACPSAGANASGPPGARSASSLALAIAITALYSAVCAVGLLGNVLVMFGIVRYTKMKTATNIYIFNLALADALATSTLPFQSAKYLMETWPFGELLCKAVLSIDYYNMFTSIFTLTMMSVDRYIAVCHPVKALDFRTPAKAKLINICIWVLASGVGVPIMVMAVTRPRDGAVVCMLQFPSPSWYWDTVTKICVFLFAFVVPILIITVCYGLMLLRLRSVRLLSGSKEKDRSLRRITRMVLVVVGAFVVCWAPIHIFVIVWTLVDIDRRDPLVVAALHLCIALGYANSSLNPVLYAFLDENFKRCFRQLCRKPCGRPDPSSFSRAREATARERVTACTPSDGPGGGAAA
Series [8] concerns the target Kappa-type opioid receptor (Homo sapiens, UniProt P41145). The series is described as follows: Displacement of [3H] diprenorphine from kappa opioid receptor (unknown origin). The method, boiled down:
(§1)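 Radioligand competition binding; Ki given as mean ± SD from two individual experiments, each run in triplicate.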

The next series concerns the target Mu-type opioid receptor (Homo sapiens, UniProt P35372). The series is described as follows: Displacement of [3H] diprenorphine from mu opioid receptor (unknown origin). The method, boiled down:
as §1

Series [9] has as its target T4, Muscarinic acetylcholine receptor M1 (Homo sapiens, UniProt P11229).
T4 sequence (P11229 whole entry): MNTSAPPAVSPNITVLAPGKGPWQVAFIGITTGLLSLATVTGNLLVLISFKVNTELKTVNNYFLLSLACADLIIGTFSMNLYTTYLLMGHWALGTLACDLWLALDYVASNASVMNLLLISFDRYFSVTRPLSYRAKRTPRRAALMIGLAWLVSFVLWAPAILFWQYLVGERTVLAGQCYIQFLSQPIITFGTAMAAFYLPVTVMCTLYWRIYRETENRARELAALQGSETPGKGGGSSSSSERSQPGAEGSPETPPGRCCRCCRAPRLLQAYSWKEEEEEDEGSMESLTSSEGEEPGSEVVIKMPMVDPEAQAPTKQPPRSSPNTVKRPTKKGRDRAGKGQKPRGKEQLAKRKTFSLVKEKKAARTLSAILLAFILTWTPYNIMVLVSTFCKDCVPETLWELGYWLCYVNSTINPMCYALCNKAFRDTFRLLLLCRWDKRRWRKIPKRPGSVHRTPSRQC
The series is described as follows: Displacement of [3H] NMS from muscarinic M1 receptor (unknown origin). The procedure, abridged:
as §1

The target of series [10] is T5, Muscarinic acetylcholine receptor M2 (Homo sapiens, UniProt P08172).
T5 sequence (P08172 whole entry): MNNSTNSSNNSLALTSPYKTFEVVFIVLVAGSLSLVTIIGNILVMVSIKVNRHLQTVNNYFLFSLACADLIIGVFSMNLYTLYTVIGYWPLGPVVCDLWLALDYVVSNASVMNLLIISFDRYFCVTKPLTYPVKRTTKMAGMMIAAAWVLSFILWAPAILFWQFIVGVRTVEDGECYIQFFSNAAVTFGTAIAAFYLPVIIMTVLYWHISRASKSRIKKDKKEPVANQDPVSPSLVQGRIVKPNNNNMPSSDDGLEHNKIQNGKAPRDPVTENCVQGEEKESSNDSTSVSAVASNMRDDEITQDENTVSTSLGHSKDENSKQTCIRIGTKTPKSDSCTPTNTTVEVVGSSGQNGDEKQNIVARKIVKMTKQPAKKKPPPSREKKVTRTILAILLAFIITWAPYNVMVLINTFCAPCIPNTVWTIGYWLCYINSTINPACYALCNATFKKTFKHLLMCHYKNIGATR
The series is described as follows: Displacement of [3H] NMS from muscarinic M2 receptor (unknown origin). The method, boiled down:
as §1

Series [11] addresses Muscarinic acetylcholine receptor M3 (Homo sapiens, UniProt P20309). As to the kind of experiment: Displacement of [3H] NMS from muscarinic M3 receptor (unknown origin). The method, boiled down:
as §1

Series [12] addresses T6, 5-hydroxytryptamine receptor 1A (Homo sapiens, UniProt P08908).
T6 sequence (P08908 whole entry): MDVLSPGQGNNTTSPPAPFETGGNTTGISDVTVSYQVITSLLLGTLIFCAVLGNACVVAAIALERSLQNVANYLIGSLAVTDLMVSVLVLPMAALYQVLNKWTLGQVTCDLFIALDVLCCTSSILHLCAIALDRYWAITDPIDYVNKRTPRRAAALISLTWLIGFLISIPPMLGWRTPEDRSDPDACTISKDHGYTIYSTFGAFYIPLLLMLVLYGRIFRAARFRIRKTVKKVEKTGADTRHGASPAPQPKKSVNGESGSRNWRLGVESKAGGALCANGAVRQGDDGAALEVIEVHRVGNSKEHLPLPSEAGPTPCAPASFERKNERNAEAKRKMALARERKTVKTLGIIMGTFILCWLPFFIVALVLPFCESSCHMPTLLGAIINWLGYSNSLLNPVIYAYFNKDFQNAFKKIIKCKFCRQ
As to the kind of experiment: Displacement of [3H] WAY100635 from 5HT1A receptor (unknown origin). The procedure, abridged: as §1

Series [13] addresses 5-hydroxytryptamine receptor 2A (Homo sapiens, UniProt P28223). As to the kind of experiment: Displacement of [3H] Ketanserin from 5HT2A receptor (unknown origin).
Series [14] addresses T7, Alpha-1A adrenergic receptor (Homo sapiens) (UniProt P35348).
T7 sequence (whole entry): T2 sequence (P35348 whole entry)
The series is described as follows: Antagonist activity at human alpha1A adrenergic receptor expressed in HEK293T cells assessed as accumulation of inositol monophosphate using d2-labelled IP1 conjugate incubated for 60 mins by HTRF assay. The class given is functional, cell-based. Background: Time-resolved FRET reads energy transfer from a long-lived donor to a nearby acceptor.

A short description of series [15]: Drug metabolism in Sprague-Dawley rat liver microsomes assessed as unchanged remaining parent compound at 20 uM measured after 120 mins in presence of NADPH by LC-ESI-MS analysis. Format: ADME, Microsome. To be noted: read-out: Drug metabolism. (In general: Microsomes from liver hold many membrane-bound enzymes, among them those of drug oxidation.)
Series [16] can be described thus: Drug metabolism in Sprague-Dawley rat liver microsomes assessed as metabolite formation at 20 uM measured after 120 mins in presence of NADPH by LC-ESI-MS analysis. The class given is ADME, Microsome. The settings on record: 2 h.

Chain of Muscarinic acetylcholine receptor M3 (P20309 whole entry): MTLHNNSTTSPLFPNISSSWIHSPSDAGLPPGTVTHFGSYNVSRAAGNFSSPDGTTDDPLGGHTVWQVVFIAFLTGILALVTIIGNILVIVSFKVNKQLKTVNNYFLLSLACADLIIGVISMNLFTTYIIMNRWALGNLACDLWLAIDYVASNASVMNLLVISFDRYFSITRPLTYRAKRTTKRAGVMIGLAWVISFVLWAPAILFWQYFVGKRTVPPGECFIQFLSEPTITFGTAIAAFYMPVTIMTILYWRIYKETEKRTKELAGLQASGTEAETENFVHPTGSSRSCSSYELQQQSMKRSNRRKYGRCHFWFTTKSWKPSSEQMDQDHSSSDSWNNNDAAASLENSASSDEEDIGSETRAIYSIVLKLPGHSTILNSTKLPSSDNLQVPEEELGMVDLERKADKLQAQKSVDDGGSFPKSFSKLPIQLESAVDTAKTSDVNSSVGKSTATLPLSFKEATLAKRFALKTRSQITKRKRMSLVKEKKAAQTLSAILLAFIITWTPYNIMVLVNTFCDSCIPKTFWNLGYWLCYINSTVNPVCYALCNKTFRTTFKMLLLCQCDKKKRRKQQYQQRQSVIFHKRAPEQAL
Chain of D(1A) dopamine receptor (P21728 whole entry): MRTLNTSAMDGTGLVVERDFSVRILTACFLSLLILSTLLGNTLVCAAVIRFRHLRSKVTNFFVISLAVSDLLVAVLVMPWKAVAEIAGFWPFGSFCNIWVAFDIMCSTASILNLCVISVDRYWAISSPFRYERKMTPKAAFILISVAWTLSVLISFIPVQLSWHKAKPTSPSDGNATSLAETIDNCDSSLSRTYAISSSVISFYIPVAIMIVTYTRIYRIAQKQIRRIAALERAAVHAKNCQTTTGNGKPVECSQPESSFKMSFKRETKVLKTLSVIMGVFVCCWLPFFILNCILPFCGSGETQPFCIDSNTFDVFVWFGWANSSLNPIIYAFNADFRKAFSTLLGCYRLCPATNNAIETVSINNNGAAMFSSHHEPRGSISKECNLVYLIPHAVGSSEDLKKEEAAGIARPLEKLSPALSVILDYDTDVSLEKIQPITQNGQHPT
Chain of Beta-1 adrenergic receptor (P08588 whole entry): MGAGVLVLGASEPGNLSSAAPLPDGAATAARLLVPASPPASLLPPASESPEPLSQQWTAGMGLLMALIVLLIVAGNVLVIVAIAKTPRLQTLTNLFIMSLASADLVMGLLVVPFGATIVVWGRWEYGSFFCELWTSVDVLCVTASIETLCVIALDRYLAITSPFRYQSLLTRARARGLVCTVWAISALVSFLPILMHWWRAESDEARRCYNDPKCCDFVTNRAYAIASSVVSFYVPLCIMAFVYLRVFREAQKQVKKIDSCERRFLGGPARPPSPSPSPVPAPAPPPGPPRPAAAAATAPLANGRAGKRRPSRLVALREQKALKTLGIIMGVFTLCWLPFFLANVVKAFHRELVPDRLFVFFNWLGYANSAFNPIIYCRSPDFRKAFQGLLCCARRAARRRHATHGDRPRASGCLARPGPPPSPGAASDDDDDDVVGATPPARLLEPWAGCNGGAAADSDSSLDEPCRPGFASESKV
Chain of Mu-type opioid receptor (P35372 whole entry): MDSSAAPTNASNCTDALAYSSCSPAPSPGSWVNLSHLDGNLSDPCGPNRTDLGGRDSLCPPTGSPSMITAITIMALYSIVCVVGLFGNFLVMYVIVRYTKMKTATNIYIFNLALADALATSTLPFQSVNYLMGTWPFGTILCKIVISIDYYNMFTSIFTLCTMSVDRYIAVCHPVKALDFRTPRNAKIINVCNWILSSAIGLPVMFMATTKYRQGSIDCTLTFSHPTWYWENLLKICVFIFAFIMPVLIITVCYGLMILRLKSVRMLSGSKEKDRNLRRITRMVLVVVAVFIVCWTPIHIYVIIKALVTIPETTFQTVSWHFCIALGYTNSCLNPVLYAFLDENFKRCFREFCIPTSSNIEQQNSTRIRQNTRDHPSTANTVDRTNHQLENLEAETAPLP
Chain of Kappa-type opioid receptor (P41145 whole entry): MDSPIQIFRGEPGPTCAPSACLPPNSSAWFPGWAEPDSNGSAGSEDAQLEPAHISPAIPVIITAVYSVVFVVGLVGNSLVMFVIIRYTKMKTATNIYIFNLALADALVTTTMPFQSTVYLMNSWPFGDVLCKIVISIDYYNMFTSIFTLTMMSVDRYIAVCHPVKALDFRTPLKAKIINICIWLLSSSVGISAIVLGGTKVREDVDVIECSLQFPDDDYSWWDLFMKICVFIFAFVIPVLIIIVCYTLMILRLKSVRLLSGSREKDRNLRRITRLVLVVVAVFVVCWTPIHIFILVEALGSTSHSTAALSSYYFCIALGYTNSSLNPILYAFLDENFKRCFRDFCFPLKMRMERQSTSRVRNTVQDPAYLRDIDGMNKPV
Chain of 5-hydroxytryptamine receptor 2A (P28223 whole entry): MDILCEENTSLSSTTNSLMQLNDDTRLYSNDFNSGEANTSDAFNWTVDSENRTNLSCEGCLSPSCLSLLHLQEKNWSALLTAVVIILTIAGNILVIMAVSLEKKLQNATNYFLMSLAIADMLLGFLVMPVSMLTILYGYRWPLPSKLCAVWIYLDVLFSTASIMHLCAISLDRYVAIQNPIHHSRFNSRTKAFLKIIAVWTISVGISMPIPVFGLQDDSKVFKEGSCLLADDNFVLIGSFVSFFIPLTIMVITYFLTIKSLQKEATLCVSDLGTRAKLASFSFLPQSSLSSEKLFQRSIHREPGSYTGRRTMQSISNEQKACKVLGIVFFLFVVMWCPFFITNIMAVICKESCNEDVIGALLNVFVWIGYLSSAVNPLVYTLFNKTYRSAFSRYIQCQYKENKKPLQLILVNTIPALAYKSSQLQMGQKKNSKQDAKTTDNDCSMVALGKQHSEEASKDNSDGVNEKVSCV

Take `COc1ccccc1N1CCN(CCCNC(=O)NN(Cc2ccccc2)c2ccccc2)CC1`: the Ki stood at 77 nM at D(2) dopamine receptor [1]; 73 nM on D(2) dopamine receptor [2]; 170 nM on D(3) dopamine receptor; 200 nM at D(1A) dopamine receptor; 340 nM at D(1B) dopamine receptor; 1.7 nM in [3]. Moreover, the inhibitory constant (Ki) is 400 nM in [4]; 13 µM in series [5]; 1800 nM in [6]; 10 µM in series [7]; 3.9 µM in [8]; 2000 nM at Mu-type opioid receptor. The Ki in series [9] was 25 µM; in series [10], 14 µM; in series [11], 25 µM; in series [12], 17 nM; in series [13], 65 nM. Also, the result in series [14] was inactive. For the same compound, the remaining at 2 h, 20 µM in series [15] stood at 10%. For the same compound, in [16], the Drug metabolism result is “Metabolite_Detected”.

One may read the Ki as the equilibrium dissociation constant of an inhibitor or competing ligand from its target. The low end stands for tighter binding, the high end for weaker binding.
